Among the data in ChEMBL document CHEMBL1124643 (J Med Chem, 1989) are IC50 values, retold here.

The term IC50 denotes the point on the concentration scale where inhibition reaches its midpoint.

The target of test [1] is T1, Phosphodiesterase 1 (Bos taurus, UniProt Q01061+P14100). Kind of test: Inhibitory activity against phosphodiesterase was determined in vitro using bovine aorta, at 1 uM cGMP in the presence of calcium (10 uM) and calmodulin (15 nM). The class given is protein assay. Put shortly:
(§1)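 Calmodulin-dependent PDE peak taken from DEAE-trisacryl gradient fractions of a 105000g vascular smooth muscle supernatant. Assayed with 1 μM cGMP substrate, CaCl2 and excess bovine brain calmodulin, keeping hydrolysis ≤15%. Drugs in DMSO or DMF, final solvent ≤1%. IC50 from linear regression of % activity vs log concentration, using at least six points. Mean ± SEM of three separate enzyme preparations.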

Test [2] has as its target T2, cGMP-specific 3',5'-cyclic phosphodiesterase (Bos taurus, UniProt Q28156). In words: Inhibitory activity against phosphodiesterase was determined in vitro using bovine aorta, at 1 uM cGMP for cGMP-PDE.
In test [3] the target is cAMP phosphodiesterase (Bos taurus). In words: Inhibitory activity against phosphodiesterase was determined in vitro using bovine aorta, at 1 uM cAMP for cAMP-PDE.
The nature of test [4]: Inhibition of phosphodiesterase from bovine aorta with 1 uM cGMP calcium (10 uM) and calmodulin (15 nM). Details: species or system Bos taurus. Put shortly:
as §1

For test [5], the target named is T2, cGMP-specific 3',5'-cyclic phosphodiesterase. In words: Inhibition of cGMP-PDE phosphodiesterase from bovine aorta using 1 uM cGMP (insignificant).
Test [6] has the same target. Kind of test: Inhibition of cGMP-PDE phosphodiesterase from bovine aorta using 1 uM cGMP. Put shortly: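 Enzyme from the 105000g supernatant, separated on DEAE-trisacryl with a 0–0.4 NaCl gradient; the cGMP-PDE peak was dialysed and stored at −80 °C. Assayed without calcium, with EGTA, at 1 μM cGMP, keeping hydrolysis ≤15%. Drugs were in DMSO or DMF, ≤1% final.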

In test [7] the target is T1, Phosphodiesterase 1. In words: Inhibition of phosphodiesterase from bovine aorta with 1 uM cGMP calcium (10 uM) and calmodulin (15 nM) (insignificant). The format is protein assay. Put shortly:
as §1

In test [8] the target is cAMP phosphodiesterase (Bos taurus). In words: Inhibitory activity against phosphodiesterase was determined in vitro using bovine aorta, at 1 uM cAMP for cAMP-PDE. The source holds these as a separate data set.
Test [9] has as its target T1, Phosphodiesterase 1. Kind of test: Inhibitory activity against […] phosphodiesterase was determined in vitro using bovine aorta, at 1 uM cGMP in the presence of calcium (10 uM) and calmodulin (15 nM); Compound is insignificant. The format is protein assay.
The target in test [10] is T2, cGMP-specific 3',5'-cyclic phosphodiesterase. Kind of test: Inhibitory activity against phosphodiesterase was determined in vitro using bovine aorta, at 1 uM cGMP for cGMP-PDE;Compound is insignificant.
Test [11] addresses cAMP phosphodiesterase (Bos taurus). In words: Inhibition of cAMP-PDE phosphodiesterase from bovine aorta using 1 uM cAMP (insignificant).

Structures are written as SMILES.

As for `COc1ccc(C2CNC(=O)C2)cc1O` (centres undefined), the results for the IC50 in test [1], in test [2] and in test [3] were over 0.001 M, over 1000 µM and over 0.001 M, respectively.

Turning to `CCCCOc1ccc(C2CNC(=O)C2)cc1OC` (centres undefined), the IC50 in [1] is over 0.001 M; in [2] it was over 1000 µM; in test [3] it was over 0.001 M.

For `COc1ccc(C2CNC(=O)C2)cc1OCCCC(=O)N(C)C1CCCCC1` (centres undefined), the values for the IC50 in [1], in test [2] and in test [3] were over 0.001 M, over 1000 µM and 34 µM, respectively.

With `COc1ccc(C2CC(=O)N(c3ccccc3)C2)cc1OC` (centres undefined), the IC50 in test [4] was 230 µM; in [5], over 1000 µM.

Consider `COc1ccc(C2CNC(=O)C2C)cc1OC` (centres undefined), for which the values for the IC50 in [1], in [2] and in test [3] were over 0.001 M, over 1000 µM and 22 µM, respectively.

On to `O=C1CC(c2ccccc2)CN1` (centres undefined), for which the IC50 in test [1] is over 0.001 M; in [6] it was over 1000 µM.

For `COc1ccc(C2CC(=O)N(C(=O)c3ccccc3)C2)cc1OC` (centres undefined), the IC50 is over 0.001 M in test [7], over 1000 µM in test [5] and 58 µM in test [8].

In the case of `CCOC(=O)CCCOc1cc(C2CNC(=O)C2)ccc1OC` (centres undefined), the IC50 in test [1] was over 0.001 M; in test [2], over 1000 µM; in [3] it was 30 µM.

On to `COc1ccc(C2CC(=O)N(Cc3ccccc3)C2)cc1OC` (centres undefined), for which the results for the IC50 in test [9] and in test [10] were over 0.001 M and over 1000 µM, respectively.

Take `COc1ccc(C2CNC(=O)C2)cc1OCc1ccccc1` (centres undefined): the IC50 in test [1] is over 0.001 M; in test [2], 174 µM; in [3], 96 µM.

Turning to `C#CCOc1cc(C2CNC(=O)C2)ccc1OC` (centres undefined), the results for the IC50 in test [1] and in test [2] were over 0.001 M and over 1000 µM, respectively.

Regarding `CCC(C)COc1cc(C2CNC(=O)C2)ccc1OC` (centres undefined), the results for the IC50 in test [1] and in test [2] were over 0.001 M and 200 µM, respectively.

As to `CCCCOc1cccc(C2CNC(=O)C2)c1` (centres undefined), the IC50 is over 0.001 M in test [1], over 1000 µM in test [6] and over 0.001 M in test [3].

Turning to `CCCCOc1ccc(C2CNC(=O)C2)cc1` (centres undefined), the IC50 in test [9] was over 0.001 M; in test [10], over 1000 µM; in test [11], over 0.001 M.

For `COc1ccc(C2CC(=O)N(C(C)=O)C2)cc1OC` (centres undefined), the IC50 in [9] was over 0.001 M; in test [6], over 1000 µM; in [8] it was 25 µM.

With `COc1cc2c(cc1OC)[C@@H]1CNC(=O)[C@@H]1CC2`, the results for the IC50 in [9], in [10] and in test [8] were over 0.001 M, over 1000 µM and 220 µM, respectively.

Regarding `CCCCOc1cc(C2CNC(=O)C2)ccc1OC` (centres undefined), the IC50 is over 0.001 M in [1], over 1000 µM in test [2] and 13 µM in [3].

For `COc1cc2c(cc1OC)[C@@H]1CNC(=O)[C@H]1CC2`, the results for the IC50 in test [7], in [5] and in [8] were over 0.001 M, over 1000 µM and 138 µM, respectively.

With `COc1ccc(C2CNC(=O)C2C(=O)O)cc1OC` (centres undefined), the IC50 in test [9] was over 0.001 M; in test [10], over 1000 µM.

With `COc1ccc(C2CC(=O)N(C)C2)cc1OC` (centres undefined), the IC50 in test [9] is over 0.001 M; in test [10] it was over 1000 µM.

Regarding `CCCCOc1cc(C2CN=C(S)C2)ccc1OC` (centres undefined), the IC50 in test [9] is over 0.001 M; in test [6] it was 195 µM; in test [8], 500 µM.

In the case of `COc1ccc(C2CNC(=O)C2)cc1OCCCC(=O)O` (centres undefined), the IC50 in [1] is over 0.001 M; in test [2] it was over 1000 µM; in test [3] it was 400 µM.

As to `CCOC(=O)C1C(=O)NCC1c1ccc(OC)c(OC)c1` (centres undefined), the IC50 in test [9] is over 0.001 M; in test [10], over 1000 µM; in [8], 21 µM.

As for `COc1ccc(C2CCNC2)cc1OC.O=C(O)C(=O)O` (centres undefined), the IC50 in test [9] is over 0.001 M; in test [10], over 1000 µM; in test [11], over 0.001 M.

For `COc1cc2c(cc1OC)[C@H]1CC(=O)NC1C2` (some centres undefined), the IC50 in [9] is over 0.001 M; in [10] it was over 1000 µM; in test [8], 800 µM.

Take `CCCCNC(=O)CCCOc1cc(C2CNC(=O)C2)ccc1OC` (centres undefined): the IC50 is over 0.001 M in test [1], over 1000 µM in test [2] and 16 µM in [3].

For `COc1ccc(C2CNC(=O)C2)cc1OCC(C)C` (centres undefined), the IC50 is over 0.001 M in test [1], over 1000 µM in test [2] and 18 µM in test [3].

Regarding `C=C(C)COc1cc(C2CNC(=O)C2)ccc1OC` (centres undefined), the figures for the IC50 in test [1], in test [2] and in test [3] were over 0.001 M, over 1000 µM and 24 µM, respectively.

On to `COc1ccc(C2CNC(=O)C2)cc1OC` (centres undefined), for which the results for the IC50 in test [1] and in test [2] were over 0.001 M and over 1000 µM, respectively.

Regarding `CCCCOc1cc(CC2CNC(=O)N2)ccc1OC` (centres undefined) [RO-201724], the concentration for half-maximal inhibition (IC50) amounted to 940 µM in [1] and 380 µM in [2].

In the case of `COc1ccc(C2CNC(=O)C2)cc1OC1CCCC1` (centres undefined) [ROLIPRAM], the IC50 in test [1] came out at 2700 µM.

For the compound `COc1cc2c(cc1OC)-c1c/c(=N\c3c(C)cc(C)cc3C)n(C)c(=O)n1CC2` [TREQUINSIN], the IC50 in test [4] stood at 13 µM; in test [6] it was 5 µM.
